Values joined by “and” are separate entries in the source; they are usually repeats but may differ in a detail not shown here. Equal values may be shown once. “Also recorded” adds a separate entry of the source. Read-outs that look alike come from different tables or passages of the source.
Columns and labels:
[1] = tested on: atRA formation in testes S10 fractions; experiment: atRA formation velocity in testes S10 fractions from WIN 18,446 treated mice; format: in vivo, mouse
[2] = tested on: atRA formation in mouse testis S10 fractions; experiment: Inhibition of atRA formation by WIN 18,446 in testis S10 fractions; format: biochemical
[3] = tested on: serum atRA concentrations; experiment: Serum atRA concentrations after WIN 18,446 administration; format: in vivo, mouse
[4] = tested on: testis atRA concentrations; experiment: Testis atRA concentrations after WIN 18,446 administration; format: in vivo, mouse; details: for testis atRA concentration: single dose
[5] = tested on: atRA formation in mouse liver S10 protein; experiment: Time dependent inhibition of atRA formation in liver S10 protein; format: biochemical; details: pooled liver S10 protein, 1 µM WIN 18,446 preincubation
[6] = tested on: atRA formation in human testis; details: human testicular tissue; cited from earlier work
[7] = tested on: atRA formation in mouse liver S10 protein; format: biochemical
[8] = tested on: liver atRA concentrations; experiment: Liver atRA concentrations after WIN 18,446 administration; format: in vivo, mouse
[9] = tested on: ALDH1A1 and ALDH1A2 protein expression; experiment: ALDH1A1 and ALDH1A2 protein expression in liver and testis of treated mice; format: in vivo, mouse; details: 8 days of treatment
How it was run: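 Test compound was given orally at 125 mg/kg every 24 h for 8 days (n=3), alongside a single-dose group (n=3) and vehicle controls dosed with 1% gum tragacanth (n=8). S10 fractions (microsomes plus cytosol) were made from each mouse's testes (17–45 mg) and liver (114–309 mg), protein was measured by BCA, and ALDH1A1 and ALDH1A2 were quantified by LC-MS/MS. Mean ± SD.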

[10] = 500 nM, ultracentrifugation
[11] = tested on: atRA formation in mouse liver S10 fractions; experiment: Inhibition of atRA formation by WIN 18,446 in liver S10 fractions; format: biochemical; details: read-out: IC50 for inhibition of atRA formation; pooled liver S10, 100 nM at-retinal, 2 mM NAD+
[12] = WIN 18,446 pharmacokinetics in mice; format: in vivo, mouse
ALDH1A2 = target: T1, ALDH1A2 (Mus musculus, UniProt Q62148); details: mouse testes S10 fractions
T1 sequence (Q62148 1-518): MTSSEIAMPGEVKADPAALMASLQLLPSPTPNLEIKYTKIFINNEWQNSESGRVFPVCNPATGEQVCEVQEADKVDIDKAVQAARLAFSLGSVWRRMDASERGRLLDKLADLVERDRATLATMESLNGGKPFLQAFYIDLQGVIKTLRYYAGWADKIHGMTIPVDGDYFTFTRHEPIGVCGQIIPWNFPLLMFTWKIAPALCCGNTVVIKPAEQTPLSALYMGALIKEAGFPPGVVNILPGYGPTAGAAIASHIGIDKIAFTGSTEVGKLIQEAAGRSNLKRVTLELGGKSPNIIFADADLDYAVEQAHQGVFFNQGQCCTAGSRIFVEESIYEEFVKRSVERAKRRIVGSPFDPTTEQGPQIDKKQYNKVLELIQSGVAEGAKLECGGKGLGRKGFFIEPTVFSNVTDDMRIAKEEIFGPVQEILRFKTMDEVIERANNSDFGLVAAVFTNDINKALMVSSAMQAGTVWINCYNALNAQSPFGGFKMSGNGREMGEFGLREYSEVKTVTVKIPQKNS

ALDH1A1 = details: read-out: Km of atRA formation; recombinant ALDH1A1; cited from earlier work
[13] = Tissue half-life of atRA from concentration-time curves after WIN 18,446; format: in vivo; details: C57BL/6-129, mouse, po, 125 mg/kg
AOX = details: cited from earlier work
[14] = tested on: atRA formation in the mouse liver; details: cited from earlier work
[15] = 125 mg/kg once a day for 8 days
[16] = eight daily doses 125 mg/kg po, mice

In the case of `O=C(NCCCCCCCCNC(=O)C(Cl)Cl)C(Cl)Cl` [WIN 18,446], the “decrease in atRA formation in testes S10” value ([1]; at the time of the 8th dose (24 hours after 7th dose)) is reported as 79 ± 5%, the “decrease in atRA formation in testes S10” value ([1]; testes collected 24 hours after single dose 125 mg/kg, 125 mg/kg) is reported as 55 ± 2% and 55% and the IC50 ([2]; read-out: IC50 for inhibition of atRA formation, pooled testis S10, 100 nM at-retinal, 2 mM NAD+) is reported as 0.059 ± 0.001 µM. For the same molecule, the “maximum inhibition of atRA formation” value ([2]; testis S10 fractions) was over 95%, the “average serum atRA concentration” value [3, 15] was 1.3 ± 0.7 pmol/g and the “time of first significant decrease of serum atRA” value ([3]; after the first dose, p < 0.05) was 2 h. For the same molecule, the “time of return of serum atRA to baseline” value ([3]; single dose) was 24 h, the “serum atRA concentration” value ([3]; single dose, by 4 hours) was < 20 % of control and the “average testicular atRA concentration over the 24 hours dosing interval” value [4, 15] was 1.5 ± 0.3 pmol/g. The “testicular atRA concentration, average for the dosing interval” value [4, 15] was 33 % of control and 33 ± 5 % of control, the “decrease in testicular atRA” value ([4]; abstract, dosing not specified) was “over 90%” and the “time of first significant reduction of testis atRA” value ([4]; after the first dose, p < 0.01) was 0.5 h. For the same molecule, the “observed decrease in testis atRA concentrations” value ([4]; following WIN 18,446 dosing (compared with single dose prediction)) was 67%, the “testis atRA concentration” value ([4]; 24 hours after dosing) was 23 % of control and the “testis atRA concentration” value ([4]; by 4 hours) was < 10 % of control. For the same molecule, the “testicular atRA concentration” value ([4]; time 0 hr before the 8th dose) was 60 % of control, the “time dependent inhibition of atRA formation” value [5] was “not liver S10 protein; also recorded: not in the liver” and the “inhibition of atRA formation in human testis” value [6] was “more than 95%”. The “inhibition of atRA formation” value ([7]; WIN 18,446 5000 nM alone, 1000 nM at-retinal, Figure 2D) was 60 ± 2%, the “average liver atRA concentration” value [8, 15] was 5.4 ± 1.9 pmol/g and the “reduction in average liver atRA concentration versus vehicle” value [8, 15] was 32% and 32 ± 3%. For the same molecule, the “decrease in liver atRA” value ([8]; abstract, dosing not specified) was 50%, the “time of first significant reduction of liver atRA” value ([8]; after the first dose, p < 0.01) was 0.5 h and the “decrease in hepatic atRA concentration” value ([8]; single dose) was 42%. For the same molecule, the “time of return of liver atRA to baseline” value ([8]; single dose) was 12 h, the “liver atRA concentration” value ([8]; single dose, by 4 hours after dosing) was 58 % of control and the “hepatic atRA concentration on return” value ([8]; single dose, within 24 hours) was 100%. For the same molecule, the “change in ALDH1A1 or ALDH1A2 expression in liver or testis” value [9] was “not significantly altered; also recorded: not significantly changed”, the “fu in mouse serum” value [10] was over 0.99 and the IC50 [11] was 0.092 ± 0.002 µM. For the same molecule, the “average concentration over the 24 hour dosing interval” value ([12]; day 8 of dosing 125 mg/kg po) was 3.5 µM, the “AUC0–24” value [12, 16] was 87.6 µM·h and the Cmax [12, 16] was 8.5 µM. The “increase in Cmax versus single dose” value ([12]; eight daily doses vs single dose) was 7 fold, the “AUC0-∞” value ([12]; single dose 125 mg/kg po, mice) was 2.5 µM·h and the Cmax ([12]; single dose 125 mg/kg po, mice) was 1.3 µM. For the same molecule, the “average concentration over a 24 hour interval” value ([12]; single dose 125 mg/kg po, mice) was 0.1 µM, the “time to reach Cmax” value ([12]; single dose 125 mg/kg po, mice) was at most 30 min and the “two compartment model parameter A” value ([12]; single dose, fit of equation 4) was -6.6 µM. For the same molecule, the “two compartment model parameter B” value ([12]; single dose, fit of equation 4) was 6.2 µM, the “two compartment model parameter C” value ([12]; single dose, fit of equation 4) was 0.4 µM and the “two compartment model parameter α” value ([12]; single dose, fit of equation 4) was 1.3e+06 h⁻¹. For the same molecule, the “two compartment model parameter β” value ([12]; single dose, fit of equation 4) was 3.7 h⁻¹, the “two compartment model parameter γ” value ([12]; single dose, fit of equation 4) was 0.2 hr-^1 and the “KI (time dependent inhibition)” value (ALDH1A2) was 0.42 ± 0.19 µM.
In the case of `CC1=C(/C=C/C(C)=C/C=C/C(C)=C/C=O)C(C)(C)CCC1` [at-retinal, all-trans retinal], the Km (ALDH1A1) is listed as 0.285 µM.
`CC1=C(/C=C/C(C)=C/C=C/C(C)=C/C(=O)O)C(C)(C)CCC1` [atRA, all-trans retinoic acid] gave a half-life ([13]; liver) of under 30 min, a half-life ([13]; serum) of 30 ± 6 min and a half-life ([13]; testis) of 78 ± 6 min.
In the case of `NNc1nncc2ccccc12` [hydralazine], the KI (AOX) is listed as 83 ± 27 µM, the kinact (AOX) is listed as 3.8 ± 0.4 hr-^1 and the “inhibition of atRA formation” value ([7]; hydralazine 1 mM, 45 min preincubation, liver S10, 1000 nM at-retinal) is listed as “approximately 50%”.
In the case of `Cc1ncc(CO)c(C=O)c1O` [pyridoxal], the “inhibition of atRA formation” value [14] is given as “approximately 5%”.
